≈ marks a conversion by molar mass, not a printed value.
Assays:
[1] = system: Toxoplasma gondii; assay: Antimicrobial activity against tachyzoites of Toxoplasma gondii RH infected in Vero cells assessed as reduction of infected cells at 0.1 mM after 24 hrs relative to control; assay type: functional; set-up: scale not given: the % may be the effect or the level left
Outline: (§1)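 T. gondii RH tachyzoites were taken from mouse intraperitoneal passage. Vero cells were infected at 10:1 parasite:host for 1 h, PBS-washed, then held 24 h at 37 °C in medium 199 + 5% FCS. Compound exposure was 24 h at 37 °C. Cells were Bouin-fixed, Giemsa-stained and light-microscopy scored (≥400 cells) for % infected cells. Student's t-test, P<0.05. 13 assays in triplicate.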

[2] = system: Toxoplasma gondii; assay: Antimicrobial activity against tachyzoites of Toxoplasma gondii RH infected in Vero cells assessed as reduction of infected cells at 1 mM after 24 hrs relative to control; assay type: functional; set-up: scale not given: the % may be the effect or the level left; outline: as §1
[3] = system: Toxoplasma gondii; assay: Antimicrobial activity against tachyzoites of Toxoplasma gondii RH infected in Vero cells assessed as reduction of infected cells at 10 mM after 24 hrs relative to control; assay type: functional; set-up: scale not given: the % may be the effect or the level left; outline: as §1
[4] = Cytotoxicity against african green monkey Vero cells after 24 hrs; assay type: cell-based; settings: chlorocebus sabaeus, read-out: LD50
[5] = Cytotoxicity against african green monkey Vero cells infected with tachyzoites of Toxoplasma gondii RH after 24 hrs; assay type: cell-based; settings: chlorocebus sabaeus, read-out: LD50
Outline: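 Vero cells were infected with RH tachyzoites (10:1, 1 h), washed and incubated 24 h. They were then exposed 24 h to compound over 0.01–10 mM, in triplicate. Viability was scored by trypan blue exclusion, and LD50 was obtained by non-linear regression.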

[6] = system: Toxoplasma gondii; assay: Antimicrobial activity against tachyzoites of Toxoplasma gondii RH infected in Vero cells assessed as reduction of infected cells after 24 hrs; assay type: functional; settings: read-out: LD50 (the source's name)
Outline: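 RH tachyzoites came from intraperitoneal passage in Swiss mice, harvested at 48 h. Vero cells were infected at a 10:1 parasite:host ratio for 1 h, washed with PBS and grown 24 h at 37 °C in medium 199 with 5% FCS. Compounds were then added at 0.1, 1 and 10 mM for 24 h. Cells were Bouin-fixed and Giemsa-stained, and at least 400 cells were counted by light microscopy. Mean ± SD, n = 3; Student's t-test.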

[7] = system: Aspergillus niger; assay: Antifungal activity against Aspergillus niger UFPEDA 2003 by disc diffusion method; assay type: functional
Outline: (§2)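 Disc diffusion: discs holding known amounts of agent were laid on agar seeded with a standardized microbial suspension. DMSO discs (CH₂Cl₂ for ketoconazole tests) served as negative controls. Read-out was mean zone of inhibition (mm). Run in triplicate, repeated if results differed.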

[8] = system: Staphylococcus aureus; assay: Antibacterial activity against Staphylococcus aureus UFPEDA 02 after 24 to 48 hrs by serial dilution method; assay type: functional
[9] = system: Bacillus subtilis; assay: Antibacterial activity against Bacillus subtilis UFPEDA 16 after 24 to 48 hrs by serial dilution method; assay type: functional
[10] = system: Staphylococcus aureus; assay: Antibacterial activity against Staphylococcus aureus UFPEDA 02 by disc diffusion method; assay type: functional; outline: as §2
[11] = system: Bacillus subtilis; assay: Antibacterial activity against Bacillus subtilis UFPEDA 16 by disc diffusion method; assay type: functional; outline: as §2
[12] = system: Escherichia coli; assay: Antibacterial activity against Escherichia coli UFPEDA 224 by disc diffusion method; assay type: functional; outline: as §2
[13] = system: Mycolicibacterium smegmatis; assay: Antibacterial activity against Mycobacterium smegmatis UFPEDA 71 by disc diffusion method; assay type: functional; outline: as §2
[14] = system: Escherichia coli; assay: Antibacterial activity against Escherichia coli UFPEDA 224 after 24 to 48 hrs by serial dilution method; assay type: functional
[15] = system: Mycolicibacterium smegmatis; assay: Antibacterial activity against Mycobacterium smegmatis UFPEDA 71 after 24 to 48 hrs by serial dilution method; assay type: functional
[16] = system: Candida albicans; assay: Antifungal activity against Candida albicans UFPEDA 1007 after 24 to 48 hrs by serial dilution method; assay type: functional
Outline: (§3)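 Only compounds giving a disc-diffusion mean inhibition zone of at least 18 mm were carried to MIC. Nistatin and ketoconazole served as antifungal references.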

[17] = system: Candida; assay: Antifungal activity against Candida sp. UFPEDA 2224 after 24 to 48 hrs by serial dilution method; assay type: functional; outline: as §3
[18] = system: Candida albicans; assay: Antifungal activity against Candida albicans UFPEDA 1007 by disc diffusion method; assay type: functional; outline: as §2
[19] = system: Candida; assay: Antifungal activity against Candida sp. UFPEDA 2224 by disc diffusion method; assay type: functional; outline: as §2
[20] = system: Aspergillus niger; assay: Antifungal activity against Aspergillus niger UFPEDA 2003 after 24 to 48 hrs by serial dilution method; assay type: functional; outline: as §3

## Cc1[nH]cnc1-c1nnc(Nc2ccccc2)s1
[1]
  Activity: 13%
[2]
  Activity: 10%
[3]
  Activity: 0.36%
[4]
  CC50 at 24 h: > 10000 µM
[5]
  CC50 at 24 h: 600 µM
[6]
  LC50: 50 µM

## Cc1[nH]cnc1C(=O)N/N=C1\SC(CC(=O)O)C(=O)N1c1ccc(F)cc1 (stereo not drawn)
[1]
  Activity: 59%
[2]
  Activity: 22%
[3]
  Activity: 0%
[4]
  CC50 at 24 h: 5000 µM
[5]
  CC50 at 24 h: 1000 µM
[6]
  LC50: 100 µM
[7]
  inhibition zone (IZ): 18 mm

## O=C(N[C@H](CO)[C@H](O)c1ccc([N+](=O)[O-])cc1)C(Cl)Cl [CHLORAMPHENICOL]
[8]
  MIC: 35 µg/mL (≈ 108 µM)
[9]
  MIC: 30 µg/mL (≈ 92.8 µM)

## Cc1[nH]cnc1C(=O)NNC(=S)Nc1ccc(F)cc1
[1]
  Activity: 14%
[2]
  Activity: 8%
[3]
  Activity: 0%
[4]
  CC50 at 24 h: 10000 µM
[5]
  CC50 at 24 h: 60 µM
[6]
  LC50: 50 µM
[10]
  inhibition zone (IZ): 20 mm
[11]
  inhibition zone (IZ): 28 mm
[12]
  inhibition zone (IZ): 21 mm
[13]
  inhibition zone (IZ): 20 mm
[8]
  MIC: 190 µg/mL (≈ 648 µM)
[9]
  MIC: 130 µg/mL (≈ 443 µM)
[14]
  MIC: 250 µg/mL (≈ 852 µM)
[15]
  MIC: 160 µg/mL (≈ 545 µM)

## COc1ccc(N2C(=O)C(CC(=O)O)S/C2=N\NC(=O)c2nc[nH]c2C)cc1 (stereo not drawn)
[1]
  Activity: 73%
[2]
  Activity: 17%
[3]
  Activity: 0%
[4]
  CC50 at 24 h: 5000 µM
[5]
  CC50 at 24 h: 1000 µM
[6]
  LC50: 500 µM

## CO[C@H]1/C=C/O[C@@]2(C)Oc3c(C)c(O)c4c(O)c(c(/C=N/N5CCN(C)CC5)c(O)c4c3C2=O)NC(=O)/C(C)=C\C=C\[C@H](C)[C@H](O)[C@@H](C)[C@@H](O)[C@@H](C)[C@H](OC(C)=O)[C@@H]1C [RIFAMPIN]
[15]
  MIC: 55 µg/mL (≈ 66.8 µM)

## COc1ccc(NC(=S)NNC(=O)c2nc[nH]c2C)cc1
[1]
  Activity: 22%
[2]
  Activity: 12%
[3]
  Activity: 0%
[4]
  CC50 at 24 h: 1000 µM
[5]
  CC50 at 24 h: 70 µM
[6]
  LC50: 60 µM
[10]
  inhibition zone (IZ): 19 mm
[11]
  inhibition zone (IZ): 22 mm
[8]
  MIC: 210 µg/mL (≈ 688 µM)
[9]
  MIC: 160 µg/mL (≈ 524 µM)

## Cc1[nH]cnc1C(=O)NNC(=S)Nc1ccc(Cl)cc1
[1]
  Activity: 11%
[2]
  Activity: 8%
[3]
  Activity: 1%
[4]
  CC50 at 24 h: > 10000 µM
[5]
  CC50 at 24 h: 60 µM
[6]
  LC50: 60 µM
[10]
  inhibition zone (IZ): 25 mm
[11]
  inhibition zone (IZ): 29 mm
[13]
  inhibition zone (IZ): 21 mm
[8]
  MIC: 190 µg/mL (≈ 613 µM)
[9]
  MIC: 130 µg/mL (≈ 420 µM)
[15]
  MIC: 150 µg/mL (≈ 484 µM)

## Cc1[nH]cnc1-c1nnc(Nc2ccc(Cl)cc2)s1
[1]
  Activity: 12%
[2]
  Activity: 8%
[3]
  Activity: 1%
[4]
  CC50 at 24 h: > 10000 µM
[5]
  CC50 at 24 h: 80 µM
[6]
  LC50: 50 µM

## Cc1[nH]cnc1C(=O)N/N=C1\SC(CC(=O)O)C(=O)N1c1ccccc1 (stereo not drawn)
[1]
  Activity: 69%
[2]
  Activity: 42%
[3]
  Activity: 0%
[4]
  CC50 at 24 h: 5000 µM
[5]
  CC50 at 24 h: 5000 µM
[6]
  LC50: 1500 µM
[10]
  inhibition zone (IZ): 19 mm
[11]
  inhibition zone (IZ): 27 mm
[8]
  MIC: 250 µg/mL (≈ 670 µM)
[9]
  MIC: 270 µg/mL (≈ 723 µM)

## CC(=O)N1CCN(c2ccc(OCC3COC(Cn4ccnc4)(c4ccc(Cl)cc4Cl)O3)cc2)CC1 (stereo not drawn) [KETOCONAZOLE]
[16]
  MIC: 25 µg/mL (≈ 47 µM)
[17]
  MIC: 40 µg/mL (≈ 75.3 µM)

## NC(=O)NO [HYDROXYUREA]
[1]
  Activity: 53%
[2]
  Activity: 4%
[3]
  Activity: 1%
[4]
  CC50 at 24 h: > 10000 µM
[5]
  CC50 at 24 h: > 10000 µM
[6]
  LC50: 500 µM

## Cc1[nH]cnc1C(=O)N/N=C1\SC(CC(=O)O)C(=O)N1c1ccc(Cl)cc1 (stereo not drawn)
[1]
  Activity: 63%
[2]
  Activity: 51%
[3]
  Activity: 0.19%
[4]
  CC50 at 24 h: > 10000 µM
[5]
  CC50 at 24 h: 1000 µM
[6]
  LC50: 1500 µM
[18]
  inhibition zone (IZ): 20 mm
[19]
  inhibition zone (IZ): 20 mm
[16]
  MIC: 280 µg/mL (≈ 687 µM)
[17]
  MIC: 300 µg/mL (≈ 736 µM)

## NYSTATIN
[16]
  MIC: 50 µg/mL
[17]
  MIC: 50 µg/mL
[20]
  MIC: 50 µg/mL

## Nc1ccc(S(=O)(=O)Nc2ncccn2)cc1 [SULFADIAZINE]
[1]
  Activity: 64%
[2]
  Activity: 48%
[3]
  Activity: 36%
[4]
  CC50 at 24 h: > 10000 µM
[5]
  CC50 at 24 h: > 10000 µM
[6]
  LC50: 6000 µM

## Cc1[nH]cnc1C(=O)NNC(=S)Nc1ccccc1
[1]
  Activity: 18%
[2]
  Activity: 6%
[3]
  Activity: 0%
[4]
  CC50 at 24 h: 1000 µM
[5]
  CC50 at 24 h: 50 µM
[6]
  LC50: 50 µM
[10]
  inhibition zone (IZ): 18 mm
[11]
  inhibition zone (IZ): 27 mm
[8]
  MIC: 190 µg/mL (≈ 690 µM)
[9]
  MIC: 140 µg/mL (≈ 508 µM)

## COc1ccc(Nc2nnc(-c3nc[nH]c3C)s2)cc1
[1]
  Activity: 28%
[2]
  Activity: 14%
[3]
  Activity: 0%
[4]
  CC50 at 24 h: > 10000 µM
[5]
  CC50 at 24 h: 100 µM
[6]
  LC50: 50 µM

## Cc1[nH]cnc1-c1nnc(Nc2ccc(F)cc2)s1
[1]
  Activity: 22%
[2]
  Activity: 6%
[3]
  Activity: 3%
[4]
  CC50 at 24 h: > 10000 µM
[5]
  CC50 at 24 h: 70 µM
[6]
  LC50: 50 µM
